Consider four compounds from ChEMBL document CHEMBL3580613, “First enantiospecific syntheses of marine merosesquiterpenes neopetrosiquinones a and B: evaluation of biological activity” (J Nat Prod, 2015).

Usually IC50 stands for the concentration that inhibits the measured activity by half.

The test system of test [1] is A549. Nature of the test: Antiproliferative activity against human A549 cells incubated for 3 days by sulforhodamine B assay. Format: functional, cell-based. Particulars: A549, 72 h. An outline of the steps:
(§1)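 Cells in DMEM with 10% heat-inactivated FBS, penicillin–streptomycin and 2 mM L-glutamine at 37 °C, 5% CO2. Seeded at 5 × 10^3 cells/cm2 in quadruplicate. After 24 h, exposed to increasing compound concentrations for 3 days. Fixed with cold 10% TCA, stained with 0.4% sulforhodamine in 1% acetic acid, dye solubilized in 10 mM Tris-base pH 10.5, OD read at 492 nm. IC50 by linear interpolation on semilog dose–response curve. Mean ± SEM of four independent determinations.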

The subject of test [2] is MCF7. Nature of the test: Antiproliferative activity against human MCF7 cells incubated for 3 days by sulforhodamine B assay. Particulars: MCF7, 72 h. The format is functional, cell-based. The essentials:
as §1
(Sulforhodamine B stains cellular protein and so reports cell mass.)

For test [3], the system named is T84. Nature of the test: Antiproliferative activity against human T84 cells incubated for 3 days by sulforhodamine B assay. Format: functional, cell-based. Conditions: T84, 72 h. An outline of the steps: as §1
In test [4] the test system is MCF7. Nature of the test: Induction of apoptosis in human MCF7 cells at antiproliferative IC50 incubated for 6 hrs by fluorescence microscopy based TUNEL DNA fragmentation assay. Format: functional, cell-based.
In test [5] the test system is A549. The experiment in a line: Induction of apoptosis in 24 hrs serum-starved human A549 cells assessed as accumulation at subG1 phase at antiproliferative IC50 incubated for 24 hrs by propidium iodide staining based flow cytometry (reference value: 3.5 +/- 1.1%). The format is functional. In general terms: Flow cytometry measures light scatter and fluorescence of single cells or particles in a stream.

Test [6] relates to A549. Nature of the test: Induction of apoptosis in 24 hrs serum-starved human A549 cells assessed as accumulation at subG1 phase at 2 times antiproliferative IC50 incubated for 24 hrs by propidium iodide staining based flow cytometry (reference value: 3.5 +/- 1.1%). The format is functional.
The subject of test [7] is A549. The experiment in a line: Induction of cell cycle arrest in 24 hrs serum-starved human A549 cells assessed as accumulation at G0-G1 phase at antiproliferative IC50 incubated for 24 hrs by propidium iodide staining based flow cytometry (reference value: 62 +/- 1%). The format is functional.
Test [8] concerns A549. Nature of the test: Induction of cell cycle arrest in 24 hrs serum-starved human A549 cells assessed as accumulation at G0-G1 phase at 2 times antiproliferative IC50 incubated for 24 hrs by propidium iodide staining based flow cytometry (reference value: 62 +/- 1%). The format is functional.
Test [9] relates to A549. Nature of the test: Induction of cell cycle arrest in 24 hrs serum-starved human A549 cells assessed as accumulation at S phase at antiproliferative IC50 incubated for 24 hrs by propidium iodide staining based flow cytometry (reference value: 12 +/- 0.9%). The format is functional.
The subject of test [10] is A549. Nature of the test: Induction of cell cycle arrest in 24 hrs serum-starved human A549 cells assessed as accumulation at S phase at 2 times antiproliferative IC50 incubated for 24 hrs by propidium iodide staining based flow cytometry (reference value: 12 +/- 0.9%). Format: functional.
Test [11] deals with A549. The experiment in a line: Induction of cell cycle arrest in 24 hrs serum-starved human A549 cells assessed as accumulation at G2-M phase at antiproliferative IC50 incubated for 24 hrs by propidium iodide staining based flow cytometry (reference value: 22 +/- 1.8%). Format: functional.
Test [12] relates to A549. The experiment in a line: Induction of cell cycle arrest in 24 hrs serum-starved human A549 cells assessed as accumulation at G2-M phase at 2 times antiproliferative IC50 incubated for 24 hrs by propidium iodide staining based flow cytometry (reference value: 22 +/- 1.8%). Format: functional.
In test [13] the test system is MCF7. Nature of the test: Induction of apoptosis in 24 hrs serum-starved human MCF7 cells assessed as accumulation at subG1 phase at antiproliferative IC50 incubated for 24 hrs by propidium iodide staining based flow cytometry (reference value: 4 +/- 1.1%). The format is functional.
Test [14] has as its system MCF7. The experiment in a line: Induction of apoptosis in 24 hrs serum-starved human MCF7 cells assessed as accumulation at subG1 phase at 2 times antiproliferative IC50 incubated for 24 hrs by propidium iodide staining based flow cytometry (reference value: 4 +/- 1.1%). Format: functional.
The subject of test [15] is MCF7. The experiment in a line: Induction of cell cycle arrest in 24 hrs serum-starved human MCF7 cells assessed as accumulation at G0-G1 phase at antiproliferative IC50 incubated for 24 hrs by propidium iodide staining based flow cytometry (reference value: 51 +/- 0.9%). Format: functional.
Test [16] concerns MCF7. Nature of the test: Induction of cell cycle arrest in 24 hrs serum-starved human MCF7 cells assessed as accumulation at G0-G1 phase at 2 times antiproliferative IC50 incubated for 24 hrs by propidium iodide staining based flow cytometry (reference value: 51 +/- 0.9%). Format: functional.
Test [17] deals with MCF7. Nature of the test: Induction of cell cycle arrest in 24 hrs serum-starved human MCF7 cells assessed as accumulation at S phase at antiproliferative IC50 incubated for 24 hrs by propidium iodide staining based flow cytometry (reference value: 17 +/- 0.8%). The format is functional.
Test [18] relates to MCF7. The experiment in a line: Induction of cell cycle arrest in 24 hrs serum-starved human MCF7 cells assessed as accumulation at S phase at 2 times antiproliferative IC50 incubated for 24 hrs by propidium iodide staining based flow cytometry (reference value: 17 +/- 0.8%). The format is functional.
Test [19] deals with MCF7. The experiment in a line: Induction of cell cycle arrest in 24 hrs serum-starved human MCF7 cells assessed as accumulation at G2-M phase at antiproliferative IC50 incubated for 24 hrs by propidium iodide staining based flow cytometry (reference value: 28 +/- 0.3%). Format: functional.
The test system of test [20] is MCF7. The experiment in a line: Induction of cell cycle arrest in 24 hrs serum-starved human MCF7 cells assessed as accumulation at G2-M phase at 2 times antiproliferative IC50 incubated for 24 hrs by propidium iodide staining based flow cytometry (reference value: 28 +/- 0.3%). The format is functional.
The subject of test [21] is T84. Nature of the test: Induction of apoptosis in 24 hrs serum-starved human T84 cells assessed as accumulation at subG1 phase at antiproliferative IC50 incubated for 24 hrs by propidium iodide staining based flow cytometry (reference value: 4 +/- 0.3%). The format is functional.
Test [22] concerns T84. Nature of the test: Induction of apoptosis in 24 hrs serum-starved human T84 cells assessed as accumulation at subG1 phase at 2 times antiproliferative IC50 incubated for 24 hrs by propidium iodide staining based flow cytometry (reference value: 4 +/- 0.3%). Format: functional.
Test [23] deals with T84. The experiment in a line: Induction of cell cycle arrest in 24 hrs serum-starved human T84 cells assessed as accumulation at G0-G1 phase at antiproliferative IC50 incubated for 24 hrs by propidium iodide staining based flow cytometry (reference value: 65 +/- 1.1%). The format is functional.
The subject of test [24] is T84. The experiment in a line: Induction of cell cycle arrest in 24 hrs serum-starved human T84 cells assessed as accumulation at G0-G1 phase at 2 times antiproliferative IC50 incubated for 24 hrs by propidium iodide staining based flow cytometry (reference value: 65 +/- 1.1%). Format: functional.
For test [25], the system named is T84. Nature of the test: Induction of cell cycle arrest in 24 hrs serum-starved human T84 cells assessed as accumulation at S phase at antiproliferative IC50 incubated for 24 hrs by propidium iodide staining based flow cytometry (reference value: 13 +/- 0.6%). The format is functional.
Test [26] concerns T84. Nature of the test: Induction of cell cycle arrest in 24 hrs serum-starved human T84 cells assessed as accumulation at S phase at 2 times antiproliferative IC50 incubated for 24 hrs by propidium iodide staining based flow cytometry (reference value: 13 +/- 0.6%). The format is functional.
Test [27] has as its system T84. The experiment in a line: Induction of cell cycle arrest in 24 hrs serum-starved human T84 cells assessed as accumulation at G2-M phase at antiproliferative IC50 incubated for 24 hrs by propidium iodide staining based flow cytometry (reference value: 18 +/- 1%). Format: functional.
In test [28] the test system is T84. Nature of the test: Induction of cell cycle arrest in 24 hrs serum-starved human T84 cells assessed as accumulation at G2-M phase at 2 times antiproliferative IC50 incubated for 24 hrs by propidium iodide staining based flow cytometry (reference value: 18 +/- 1%). The format is functional.
For test [29], the system named is MCF7. Nature of the test: Induction of apoptosis in human MCF7 cells at 2 times antiproliferative IC50 incubated for 6 hrs by fluorescence microscopy based TUNEL DNA fragmentation assay. Format: functional, cell-based.
A further test relates to Trypanosoma cruzi. Nature of the test: Antiparasitic activity against Trypanosoma cruzi. The format is functional, organism-based.

SMILES strings stand for the structures. Active and inactive are the calls of the source. The rule behind the calls is not given here.

With `C[C@]1(CO)CCC[C@]2(C)c3cc4c(cc3C(=O)C[C@@H]12)C(=O)C=CC4=O`, the IC50 came out at 4.1 µM with A549 [1], 6.6 µM in the test with MCF7 [2] and 8 µM in the test on T84 [3]. The outcome in the test on MCF7 [4] was Active. Besides, the Activity is recorded as 3.9% in the test with A549 [5]; 8.1% in the test on A549 [6]; 63% with A549 [7]; 59% in the test on A549 [8]; 14% in the test on A549 [9]; 16% in the test with A549 [10]. The Activity in the test with A549 [11] was found to be 20%; in the test with A549 [12] it was 17%; in the test with MCF7 [13] it was 34%; with MCF7 [14], 60%; with MCF7 [15], 37%; in the test on MCF7 [16] it was 24%. Besides, the Activity with MCF7 [17] is reported as 9.4%; with MCF7 [18] it was 6.4%; in the test with MCF7 [19], 19%; with MCF7 [20] it was 9.7%; with T84 [21], 5.6%; in the test on T84 [22], 6.3%. In addition, the Activity in the test with T84 [23] was found to be 63%; with T84 [24] it was 62%; in the test with T84 [25], 15%; in the test on T84 [26], 17%; with T84 [27] it was 17%; in the test on T84 [28], 15%.
Consider `COc1ccc(OC)c2cc3c(cc12)C(=O)C[C@H]1[C@@](C)(CO)CCC[C@]31C`, for which the half-inhibitory concentration (IC50) in the test on A549 [1] came out at 21 µM; with MCF7 [2] it was 33 µM; in the test with T84 [3], 42 µM. Moreover, in the test on MCF7 [29], the outcome was Active. The Activity in the test with A549 [5] is 5.7%; in the test on A549 [6], 18%; with A549 [7], 68%; with A549 [8], 67%; with A549 [9], 12%; in the test with A549 [10] it was 7.5%. For the same compound, the Activity is 14% in the test on A549 [11]; 8% in the test on A549 [12]; 6.6% with MCF7 [13]; 91% in the test on MCF7 [14]; 66% in the test with MCF7 [15]; 6.9% in the test on MCF7 [16]. Further, the Activity is 11% with MCF7 [17]; 0.7% in the test with MCF7 [18]; 17% with MCF7 [19]; 1% in the test with MCF7 [20]; 5.7% in the test on T84 [21]; 8.2% in the test with T84 [22]. For the same compound, the Activity in the test with T84 [23] is recorded as 68%; in the test on T84 [24], 76%; with T84 [25], 15%; with T84 [26], 9.4%; with T84 [27] it was 12%; with T84 [28], 6.1%.
On to `CC1(C)CCC[C@@]2(C)c3cc4c(cc3CC[C@H]12)C(=O)C=CC4=O` [CYCLOZONARONE], for which half-maximal inhibition in the test on Trypanosoma cruzi (IC50) was put at 0.7 µM.
Regarding `C[C@]1(CO)CCC[C@]2(C)c3cc4c(cc3C=C[C@@H]12)C(=O)C=CC4=O`, the figures for the 50% inhibitory concentration (IC50) in the test with A549 [1], with MCF7 [2] and with T84 [3] were 8.3 µM, 7.7 µM and 11.5 µM, respectively. Also, the outcome with MCF7 [4] was Active. In addition, the Activity is listed as 4% with A549 [5]; 6.1% in the test on A549 [6]; 62% with A549 [7]; 67% with A549 [8]; 16% with A549 [9]; 12% in the test with A549 [10]. The Activity with A549 [11] came out at 17%; with A549 [12] it was 15%; with MCF7 [13], 32%; with MCF7 [14], 93%; in the test on MCF7 [15] it was 39%; with MCF7 [16] it was 5%. In addition, the Activity in the test on MCF7 [17] is 12%; in the test on MCF7 [18], 0.7%; in the test on MCF7 [19], 17%; with MCF7 [20], 1.7%; with T84 [21] it was 6.2%; in the test with T84 [22] it was 14%. Besides, the Activity is on record as 59% in the test with T84 [23]; 71% in the test on T84 [24]; 17% in the test with T84 [25]; 9% in the test on T84 [26]; 18% in the test on T84 [27]; 7.1% with T84 [28].
